Assay results taken from publication PMC8790780 (Chemistry (Weinheim an der Bergstrasse, Germany), 2021).

Key:
Hsp90β = Hsp90β (Homo sapiens, UniProt P08238); assay: Fluorescence polarization; type: binding; settings: for binding affinity for Hsp90β (in words): FP assay, SAR discussion; for Selectivity: Hsp90β versus Hsp90α, from FP IC50 values
Hsp90α = Hsp90α (Homo sapiens, UniProt P07900); assay: Fluorescence polarization; type: binding; settings: for binding affinity for Hsp90α (in words): FP assay, SAR discussion
NCI-H1299 cells = assay: Cell viability assay; type: cell-based; settings: Homo sapiens, NCI-H1299, 72 h, read-out: NCI—H1299 [IC50 in μM]
HT29 cells = assay: Cell viability assay; type: cell-based; settings: Homo sapiens, HT-29, 72 h, read-out: HT29 [IC50 in μM]
[1] = tested on: Hsp90 client proteins in HT-29 cell line; assay: Western blot analysis of client proteins in HT-29 cell lysates; type: cell-based, human; settings: HT-29, 24 h, 5-50 μM
Procedure, shortened: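 HT29 cells grown in RPMI with 10% FBS and 1% Pen-Strep. At ~70% confluence they were treated for 24 h with test compound (5, 10, 20, 30, 40, 50 μM) or GDA 500 nM. Cells were lysed in RIPA with protease/phosphatase inhibitors and spun 12,000g for 25 min at 4°C. BCA-normalized protein was run on 10% SDS-PAGE, transferred to PVDF, and detected with specific antibodies, HRP secondary and chemiluminescence.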

Chain of Hsp90β (P08238 whole entry): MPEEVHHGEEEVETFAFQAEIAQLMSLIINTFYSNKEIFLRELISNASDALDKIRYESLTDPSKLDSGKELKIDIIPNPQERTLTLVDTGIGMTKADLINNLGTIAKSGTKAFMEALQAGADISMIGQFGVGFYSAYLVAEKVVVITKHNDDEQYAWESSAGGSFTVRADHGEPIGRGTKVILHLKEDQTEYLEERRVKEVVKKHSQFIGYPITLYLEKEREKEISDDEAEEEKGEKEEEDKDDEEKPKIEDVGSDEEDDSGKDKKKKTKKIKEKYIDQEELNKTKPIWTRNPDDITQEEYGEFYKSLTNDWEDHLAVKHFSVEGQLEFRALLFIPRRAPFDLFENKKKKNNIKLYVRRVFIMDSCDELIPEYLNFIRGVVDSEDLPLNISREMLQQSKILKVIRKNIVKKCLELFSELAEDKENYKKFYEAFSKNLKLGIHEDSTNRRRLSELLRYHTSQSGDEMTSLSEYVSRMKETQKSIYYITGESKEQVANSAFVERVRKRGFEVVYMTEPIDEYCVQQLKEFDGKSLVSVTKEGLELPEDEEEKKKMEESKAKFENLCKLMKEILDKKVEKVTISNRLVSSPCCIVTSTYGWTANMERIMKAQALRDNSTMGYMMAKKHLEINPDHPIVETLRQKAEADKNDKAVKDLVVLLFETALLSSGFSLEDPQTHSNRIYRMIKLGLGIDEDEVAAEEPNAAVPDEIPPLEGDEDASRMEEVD

Structure (SMILES)	IC50 (Hsp90β) [µM]	binding affinity for Hsp90β (in words) (Hsp90β)	IC50 (Hsp90α) [µM]	binding affinity for Hsp90α (in words) (Hsp90α)	Selectivity (Hsp90β)	IC50 (HT29 cells) [µM]	selectivity for Hsp90β versus Hsp90α (Hsp90β)	IC50 (NCI-H1299 cells) [µM]	Erk5 total level [1]	Her-2 total level [1]	Hsp70 level [1]	survivin protein expression level (Hsp90α-dependent client) [1]	Akt protein level (Hsp90β-dependent client) ([1]; dose dependent)	CDK4 protein level (Hsp90β-dependent client) ([1]; dose dependent)
CC(C)c1cc(C(=O)N2Cc3ccccc3C2)c(O)c2c1C(=C(F)F)CC2 [Compound 45, (1-(difluoromethylene)-4-hydroxy-7-isopropyl-2,3-dihydro-1H-inden-5-yl)(isoindolin-2-yl)methanone]	> 100	did not display good affinity	> 100	did not display good affinity	–	–	–	–	–	–	–	–	–	–
CC(C)c1cc(C(=O)N2Cc3ccccc3C2)c(O)c2c1C(=O)C(F)(F)C2 [Compound 43, 2,2-difluoro-4-hydroxy-5-(isoindoline-2-carbonyl)-7-isopropyl-2,3-dihydro-1H-inden-1-one]	18.2 ± 1.3	poor affinity	> 100	–	>5	> 100	–	> 100	–	–	–	–	–	–
CC(C)c1cc(C(=O)N2Cc3ccccc3C2)c(O)c2c1C(=O)C(C(F)(F)F)C2 (stereo not shown) [Compound 44, 4-Hydroxy-5-(isoindoline-2-carbonyl)-7-isopropyl-2-(trifluoromethyl)-2,3-dihydro-1H-inden-1-one]	19.6 ± 2.2	–	> 100	–	>5	75.29 ± 0.66	–	57.8 ± 8.01	–	–	–	–	–	–
CC(C)c1cc(C(=O)N2Cc3ccccc3C2)c(O)c2c1C(=O)C=C2 [Compound 50, 4-hydroxy-5-(isoindoline-2-carbonyl)-7-isopropyl-1H-inden-1-one]	6.75 ± 0.01	–	43.1 ± 11.5	–	–	2.33 ± 0.48	–	1.53 ± 0.16	–	–	–	–	–	–
CC1Cc2c(O)c(C(=O)N3Cc4ccccc4C3)cc(C(C)C)c2C1=O (stereo not shown) [Compound 40, 4-Hydroxy-5-(isoindoline-2-carbonyl)-7-isopropyl-2-methyl-2,3-di-hydro-1H-inden-1-one]	8.83 ± 1.48	–	> 100	–	>11	60.2 ± 0.63	–	59 ± 1.78	–	–	–	–	–	–
CON=C1CCc2c(O)c(C(=O)N3Cc4ccccc4C3)cc(C(C)C)c21 [Compound 52, (4-hydroxy-7-isopropyl-1-(methoxyimino)-2,3-dihydro-1H-inden-5-yl)(isoindolin-2-yl)methanone]	> 100	–	> 100	–	–	51.2 ± 2.23	–	86 ± 7.7	–	–	–	–	–	–
CC(C)c1cc(C(=O)N2Cc3ccccc3C2)c(O)c2cc[nH]c12 [Compound 18, (4-hydroxy-7-isopropyl-1H-indol-5-yl)(isoindolin-2-yl)methanone]	> 100	–	> 100	–	–	62 ± 1.42	–	> 100	–	–	–	–	–	–
CC(C)c1cc(C(=O)N2Cc3ccccc3C2)c(O)c2nc[nH]c12 [Compound 21, (4-Hydroxy-7-isopropyl-1H-benzo[d]imidazol-5-yl)(isoindolin-2-yl) methanone]	0.45 ± 0.15	–	2.22 ± 0.19	–	4.9	93.7 ± 2.67	–	60 ± 10.5	–	–	–	–	–	–
CC(C)c1cc(C(=O)N2Cc3ccccc3C2)c(O)c2ccoc12 [Compound 5, (4-Hydroxy-7-isopropylbenzofuran-5-yl)(isoindolin-2-yl) methanone]	0.27 ± 0.09	–	> 100	no measurable affinity	> 370	18.8 ± 2.6	~ 370 fold	17.5 ± 0.42	decreased at higher concentrations	decreased at higher concentrations	appear to be induced	remained unaffected until higher concentrations	induced the degradation	induced the degradation
CC(C)c1cc(C(=O)N2Cc3ccccc3C2)c(O)c2c1CCC2=O [Compound 29a, 7-hydroxy-6-(isoindoline-2-carbonyl)-4-isopropyl-2,3-dihydro-1H-inden-1-one]	> 100	did not exhibit affinity	> 100	did not exhibit affinity	–	63.5 ± 1.69	–	67.6 ± 4.13	–	–	–	–	–	–
CC(C)c1cc(C(=O)N2Cc3ccccc3C2)c(O)c2c1C(=NO)CC2 [Compound 51, (4-hydroxy-1-(hydroxyimino)-7-isopropyl-2,3-dihydro-1H-inden-5-yl)(isoindolin-2-yl)methanone]	> 100	–	> 100	–	–	51.2 ± 2.23	–	33.7 ± 1.78	–	–	–	–	–	–
CC(C)c1cc(C(=O)N2Cc3ccccc3C2)c(O)c2c1C(=O)C(C)(C)C2 [Compound 41, 4-hydroxy-5-(isoindoline-2-carbonyl)-7-isopropyl-2,2-dimethyl-2,3-dihydro-1H-inden-1-one]	> 100	not tolerated	> 100	–	–	54.3 ± 1.32	–	51.31 ± 0.15	–	–	–	–	–	–
C=C1Cc2c(O)c(C(=O)N3Cc4ccccc4C3)cc(C(C)C)c2C1=O [Compound 46, 4-hydroxy-5-(isoindoline-2-carbonyl)-7-isopropyl-2-methylene-2,3-dihydro-1H-inden-1-one]	> 100	did not display good affinity	> 100	did not display good affinity	–	66.5 ± 1.35	–	68.2 ± 1.2	–	–	–	–	–	–
CC(C)c1cc(C(=O)N2Cc3ccccc3C2)c(O)c2c1C(=O)C(F)C2 (stereo not shown) [Compound 42, 2-fluoro-4-hydroxy-5-(isoindoline-2-carbonyl)-7-isopropyl-2,3-di-hydro-1H-inden-1-one]	0.34 ± 0.01	–	2.42 ± 0.07	–	7.1	58.3 ± 1.51	–	20.6 ± 0.28	–	–	–	–	–	–
CC(C)c1cc(C(=O)N2Cc3ccccc3C2)c(O)c2cn[nH]c12 [Compound 19, (4-Hydroxy-7-isopropyl-1H-indazol-5-yl)(isoindolin-2-yl) methanone]	> 100	–	> 100	–	–	> 100	–	> 100	–	–	–	–	–	–
CC(C)c1cc(C(=O)N2Cc3ccccc3C2)c(O)c2c1CCC2 [Compound 31, (4-hydroxy-7-isopropyl-2,3-dihydro-1H-inden-5-yl)(isoindolin-2-yl)methanone]	5.23 ± 0.13	poor binding affinity	> 100	–	> 19.1	59.33 ± 0.18	–	58.1 ± 0.34	–	–	–	–	–	–
CC(C)c1cc(C(=O)N2Cc3ccccc3C2)c(O)c2[nH]nnc12 [Compound 20, (7-Hydroxy-4-isopropyl-1H-benzo[d][1,2,3]triazol-6-yl)(isoindolin-2-yl)methanone]	> 100	–	> 100	–	–	> 100	–	75 ± 21.4	–	–	–	–	–	–

Further lines, with some results ahead:

IC50 (Hsp90β) [µM]	binding affinity for Hsp90β (in words) (Hsp90β)	IC50 (Hsp90α) [µM]	binding affinity for Hsp90α (in words) (Hsp90α)	Selectivity (Hsp90β)	IC50 (HT29 cells) [µM]	selectivity for Hsp90β versus Hsp90α (Hsp90β)	Structure (SMILES)	IC50 (NCI-H1299 cells) [µM]	Erk5 total level [1]	Her-2 total level [1]	Hsp70 level [1]	survivin protein expression level (Hsp90α-dependent client) [1]	Akt protein level (Hsp90β-dependent client) ([1]; dose dependent)	CDK4 protein level (Hsp90β-dependent client) ([1]; dose dependent)
8.29 ± 0.17	–	> 100	–	>12	51.8 ± 2.18	–	CC(C)c1cc(C(=O)N2Cc3ccccc3C2)c(O)c2c1CC=C2 [Compound 32a, (4-Hydroxy-7-isopropyl-1H-inden-5-yl)(isoindolin-2-yl)methanone]	46.1 ± 1.11	–	–	–	–	–	–
1.86 ± 0.11	–	> 100	–	> 53	47.4 ± 2.94	–	CC(C)c1cc(C(=O)N2Cc3ccccc3C2)c(O)c2c1C=CC2 [Compound 32b, (7-hydroxy-4-isopropyl-1H-inden-6-yl)(isoindolin-2-yl)methanone]	41.4 ± 1.2	–	–	–	–	–	–
0.15 ± 0.04	strong affinity	0.79 ± 0.14	strong affinity	–	21.7 ± 2.6	–	CC(C)c1cc(C(=O)N2Cc3ccccc3C2)c(O)c2c1C(=O)CC2 [Compound 29b, 4-Hydroxy-5-(isoindoline-2-carbonyl)-7-isopropyl-2,3-dihydro-1H-inden-1-one]	10 ± 3.28	–	–	–	–	–	–
> 100	–	> 100	–	–	–	–	CC(C)c1cc(C(=O)N2Cc3ccccc3C2)c(O)c2c1C(=O)CCC2 [Compound 59b, 5-hydroxy-6-(isoindoline-2-carbonyl)-8-isopropyl-3,4-dihydronaphthalen-1(2H)-one]	–	–	–	–	–	–	–
> 100	–	> 100	–	–	51.2 ± 2.23	–	CC(C)c1cc(C(=O)N2Cc3ccccc3C2)c(O)c2c1CCCC2=O [Compound 59a, 8-hydroxy-7-(isoindoline-2-carbonyl)-5-isopropyl-3,4-dihydronaphthalen-1(2H)-one]	83.3 ± 1.31	–	–	–	–	–	–
